≈ marks a conversion by molar mass, not a printed value.
Legend:
Type in all cases: functional
[1] = system: Staphylococcus aureus; assay: Antimicrobial activity against mupirocin-susceptible methicillin-resistant Staphylococcus aureus by broth microdilution method
Method in brief: (§1)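 Clinical MRSA isolates (4,980) from 32 Canadian hospitals, 1995–2004, confirmed by multiplex PCR for mecA and nuc. Susceptibility done by broth microdilution following CLSI guidelines. Inducible clindamycin resistance in macrolide-resistant isolates detected by standardized disk approximation test. Isolates grouped as high-level mupirocin-resistant or mupirocin-susceptible. Resistance rates expressed as percentage of isolates per group.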

[2] = system: Staphylococcus aureus; assay: Antimicrobial activity against mupirocin-resistant methicillin-resistant Staphylococcus aureus by broth microdilution method; method in brief: as §1
[3] = system: Staphylococcus aureus; assay: Antimicrobial activity against mupirocin-susceptible methicillin-resistant Staphylococcus aureus assessed as resistant rate by broth microdilution method; method in brief: as §1
[4] = system: Staphylococcus aureus; assay: Antimicrobial activity against mupirocin-resistant methicillin-resistant Staphylococcus aureus assessed as resistant rate by broth microdilution method; method in brief: as §1

Row | SMILES | MIC [1] | MIC90 [1] | MIC [2] | MIC90 [2] | Activity [3] | Activity [4]
1 | O=C(O)c1cn(C2CC2)c2cc(N3CCNCC3)c(F)cc2c1=O [CIPROFLOXACIN] | ≤ 4 µg/mL | > 8 µg/mL | ≥ 512 µg/mL | > 8 µg/mL | 90% | 75%
2 | CCC[C@@H]1C[C@@H](C(=O)N[C@@H]([C@H]2O[C@H](SC)[C@H](O)[C@@H](O)[C@H]2O)[C@H](C)Cl)N(C)C1 [CLINDAMYCIN] | ≤ 4 µg/mL | > 8 µg/mL | ≥ 512 µg/mL | > 8 µg/mL | 86% | 85%
3 | CC[C@H]1OC(=O)[C@H](C)[C@@H](O[C@H]2C[C@@](C)(OC)[C@@H](O)[C@H](C)O2)[C@H](C)[C@@H](O[C@@H]2O[C@H](C)C[C@H](N(C)C)[C@H]2O)[C@](C)(O)C[C@@H](C)C(=O)[C@H](C)[C@@H](O)[C@]1(C)O [ERYTHROMYCIN] | ≤ 4 µg/mL | > 8 µg/mL | ≥ 512 µg/mL | > 8 µg/mL | 94% | 86%
4 | CC(=O)O[C@H]1C[C@@]2(C)[C@@H](C[C@@H](O)[C@H]3[C@@]4(C)CC[C@@H](O)[C@@H](C)[C@@H]4CC[C@@]32C)/C1=C(\CCC=C(C)C)C(=O)O [FUSIDIC ACID] | ≤ 0.5 µg/mL | 0.5 µg/mL (≈ 0.968 µM) | ≥ 512 µg/mL | > 8 µg/mL | 4% | 21%
5 | CC(=O)NC[C@H]1CN(c2ccc(N3CCOCC3)c(F)c2)C(=O)O1 [LINEZOLID] | ≤ 4 µg/mL | 1 µg/mL (≈ 2.96 µM) | ≥ 512 µg/mL | 2 µg/mL (≈ 5.93 µM) | 0% | 0%
6 | C/C(=C\C(=O)OCCCCCCCCC(=O)O)C[C@@H]1OC[C@H](C[C@@H]2O[C@H]2[C@@H](C)[C@H](C)O)[C@@H](O)[C@H]1O [MUPIROCIN] | ≤ 4 µg/mL | 0.5 µg/mL (≈ 0.999 µM) | ≥ 512 µg/mL | > 512 µg/mL | 0% | 100%
7 | CO[C@H]1/C=C/O[C@@]2(C)Oc3c(C)c(O)c4c(O)c(c(/C=N/N5CCN(C)CC5)c(O)c4c3C2=O)NC(=O)/C(C)=C\C=C\[C@H](C)[C@H](O)[C@@H](C)[C@@H](O)[C@@H](C)[C@H](OC(C)=O)[C@@H]1C [RIFAMPIN] | ≤ 4 µg/mL | < 0.5 µg/mL | ≥ 512 µg/mL | < 0.5 µg/mL | 2% | 4%
8 | CN(C)[C@@H]1C(O)=C(C(N)=O)C(=O)[C@@]2(O)C(O)=C3C(=O)c4c(O)cccc4[C@@](C)(O)[C@H]3C[C@@H]12 [TETRACYCLINE] | ≤ 4 µg/mL | > 16 µg/mL | ≥ 512 µg/mL | < 4 µg/mL | 23% | 7%
9 | CN[C@H](CC(C)C)C(=O)N[C@H]1C(=O)N[C@@H](CC(N)=O)C(=O)N[C@H]2C(=O)N[C@H]3C(=O)N[C@H](C(=O)N[C@H](C(=O)O)c4cc(O)cc(O)c4-c4cc3ccc4O)[C@H](O)c3ccc(c(Cl)c3)Oc3cc2cc(c3O[C@@H]2O[C@H](CO)[C@@H](O)[C@H](O)[C@H]2O[C@H]2C[C@](C)(N)[C@H](O)[C@H](C)O2)Oc2ccc(cc2Cl)[C@H]1O [VANCOMYCIN] | ≤ 4 µg/mL | 1 µg/mL (≈ 0.69 µM) | ≥ 512 µg/mL | 1 µg/mL (≈ 0.69 µM) | 0% | 0%

— ChEMBL document CHEMBL1137649, “Mupirocin-resistant, methicillin-resistant Staphylococcus aureus strains in Canadian hospitals” (2007)
